Data taken from ChEMBL document CHEMBL3046706, “Synthesis and quantitative structure-activity relationships of new 2,5-disubstituted-1,3,4-oxadiazoles” (2001).

Experiments:
Type in all cases: functional
Spodoptera eridania = test: Insecticidal activity against second-instar larvae of Spodoptera eridania fed on compound-treated corn leaves measured after 5 days; conditions: 120 h
Mythimna separata [1] = test: Insecticidal activity against second-instar larvae of Mythimna separata (Oriental armyworm) fed on compound-treated mealie leaves measured after 5 days; conditions: 120 h
In short: (§1)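 Second-instar Pseudaletia separata larvae were fed compound-treated mealie leaves, with fresh treated leaves added daily, at about 20 °C in a well-ventilated room. Percent mortality at 5 days was based on the number and size of live larvae relative to untreated controls. LC50 values are in μg/mL and were converted to pLC50 (−log LC50).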

Mythimna separata [2] = test: Insecticidal activity against second-instar larvae of Mythimna separata (Oriental armyworm) fed on compound-treated mealie leaves at pLC50 measured after 5 days; in short: as §1

SMILES | LC50 (Spodoptera eridania) [µM] | LC50 (Mythimna separata [1]) [µM] | mortality (Mythimna separata [2]) [%]
Fc1cc(-c2nnc(-c3ccc(Cl)cc3Cl)o2)c(Cl)cc1Cl | 5.25 | – | –
Fc1cc(-c2nnc(-c3cc(F)c(Cl)cc3Cl)o2)c(Cl)cc1Cl | 1.78 | – | –
Clc1ccc(-c2nnc(-c3ccc(Cl)cc3Cl)o2)c(Cl)c1 | 10.2 | – | –
Fc1cccc(-c2nnc(-c3cc(F)c(Cl)cc3Cl)o2)c1 | 51.3 | – | –
Fc1cc(-c2nnc(COc3ccc(Cl)cc3Cl)o2)c(Cl)cc1Cl | – | 1700 | –
CC1(C)C(C=C(Cl)Cl)C1c1nnc(-c2cccc(F)c2)o1 (configuration not stated) | 759 | – | –
CC1(C)C(C=C(Cl)Cl)C1c1nnc(-c2cc(F)c(Cl)cc2Cl)o1 (configuration not stated) | 562 | – | –
Fc1cc(-c2nnc(COc3ccc(Cl)cc3)o2)c(Cl)cc1Cl | – | 55 | –
Clc1ccc(OCc2nnc(-c3ccc(Cl)cc3Cl)o2)c(Cl)c1 | – | 776 | –
Clc1ccc(OCc2nnc(-c3ccc(Cl)nc3)o2)cc1 | – | > 1000 | 7
Clc1ccc(OCc2nnc(-c3cccnc3Cl)o2)cc1 | – | > 1000 | 0
Fc1cccc(-c2nnc(COc3ccc(Cl)cc3)o2)c1 | – | > 1000 | 0
Clc1ccc(OCc2nnc(-c3ccc(Cl)cc3Cl)o2)cc1 | – | 15.8 | –
Fc1cc(-c2nnc(COc3ccccc3Cl)o2)c(Cl)cc1Cl | – | 14.5 | –
CC1(C)C(C=C(Cl)Cl)C1c1nnc(/C=C/c2ccccc2)o1 (mixture of isomers) | – | > 1000 | 0
CC1(C)C(C=C(Cl)Cl)C1c1nnc(-c2ccc(Cl)cc2)o1 (mixture of isomers) | – | > 1000 | 0
COc1ccc(-c2nnc(C3C(C=C(Cl)Cl)C3(C)C)o2)cc1 (mixture of isomers) | – | > 1000 | 0
CC1(C)C(C=C(Cl)Cl)C1c1nnc(-c2cccs2)o1 (mixture of isomers) | – | > 1000 | 0
CC1(C)[C@@H](C=C(Cl)Cl)[C@@H]1c1nnc(-c2ccc(Cl)cc2Cl)o1 (relative stereo) | – | 123 | –
CC1(C)[C@@H](C=C(Cl)Cl)[C@@H]1c1nnc(-c2ccccc2)o1 (relative stereo) | – | 1380 | –
